Each structure is given as a SMILES string. ≈ marks a conversion by molar mass, not a printed value.

A word on the GI50: it is the concentration giving 50% growth inhibition. Low values mean greater sensitivity of the cells, high ones lower sensitivity of the cells.

Data set [1] is described as follows: Cytotoxicity against human HeLa cells after 24 hrs by CellTiter-Glo luminescent cell viability assay. The data set is classed as toxicity, cell-based. The gist of the method: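 HeLa cells seeded at 20 000 cells/well in DMEM with 10% FCS and 1% penicillin/streptomycin, grown 16 h at 37 °C in 5% CO2. Medium then replaced and compounds added in DMSO (1 μL per 100 μL), final 0.5–32 μg/mL, triplicate. After 24 h at 37 °C, plates equilibrated to room temperature and CellTiter-Glo luminescence read.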

The test system of data set [2] is Staphylococcus aureus. Briefly: Potentiation of amoxicillin/clavulanic acid-induced antibacterial activity against methicillin-resistant Staphylococcus aureus NRS100 assessed as compound concentration required in combination with amoxicillin/clavulanic acid to return MRSA sensitive concentration below 4 ug/ml after overnight incubation. The data set is classed as functional. The gist of the method: (§1)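 Antibiotic held at fixed final level in MHB (amoxicillin/clavulanic acid 4/2 μg/mL; cefazolin 8 μg/mL); test compound (10 mg/mL DMSO stock) 2-fold serially diluted from 64 μg/mL top; final inoculum OD600 0.001; overnight at 37 °C with shaking; MRC = lowest compound concentration with no visible growth.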

The subject of data set [3] is Staphylococcus aureus. Briefly: Antibacterial activity against methicillin-resistant Staphylococcus aureus NRS100 after 18 hrs by broth microdilution method. In general terms: Dilution methods test growth across graded concentrations, often in twofold steps.
The test system of data set [4] is Staphylococcus aureus. In words: Potentiation of cefazolin-induced antibacterial activity against methicillin-resistant Staphylococcus aureus ATCC BAA-44 assessed as compound concentration required in combination with cefazolin to return MRSA sensitive concentration below 8 ug/ml after overnight incubation. The data set is classed as functional. The gist of the method: as §1

As to `C=C1CCCC[C@@]23N(C(C)=O)CC[C@@]12c1c(C)cc(C)cc1N3C`, halving of growth in data set [1] (GI50 at 24 h) required 15 µg/mL (≈ 46.2 µM). Moreover, the MRC in the data set on Staphylococcus aureus [2] and in the data set with Staphylococcus aureus [4] was 32 µg/mL throughout. For the same compound, in the data set on Staphylococcus aureus [3], the MIC is > 64 µg/mL.
The compound `C=C1CCCC[C@@]23N(CC)CC[C@@]12c1c(C)cc(C)cc1N3C` registered a GI50 at 24 h in data set [1] of 18 µg/mL (≈ 58 µM). Moreover, the MRC in the data set on Staphylococcus aureus [2] is 32 µg/mL; with Staphylococcus aureus [4] it was 8 µg/mL. For the same compound, the MIC against Staphylococcus aureus [3] is > 64 µg/mL.
For `C=C1CCC[C@@]23N(C(=O)OC)CC[C@@]12c1cc(C)ccc1N3C` the same measures were 15 µg/mL (≈ 48 µM), 16 µg/mL, 16 µg/mL and > 64 µg/mL.
The matching figures for `C=C1CCCC[C@@]23N(C(=O)OC(C)(C)C)CC[C@@]12c1c(C)cc(C)cc1N3C`: 47 µg/mL (≈ 123 µM), 4 µg/mL, 8 µg/mL and > 64 µg/mL.
For `C=C1CCCC[C@@]23N(C)CC[C@@]12c1c(C)cc(C)cc1N3C` the same measures were 20 µg/mL (≈ 67.5 µM), 16 µg/mL, 8 µg/mL and > 64 µg/mL.
`C=C1CCCC[C@@]23N(C(=O)NCc4ccccc4)CC[C@@]12c1c(C)cc(C)cc1N3C`: the GI50 at 24 h in data set [1] was > 64 µg/mL. The MRC in the data set on Staphylococcus aureus [2] and with Staphylococcus aureus [4] was >64 µg/mL throughout. Moreover, in the data set on Staphylococcus aureus [3], the MIC is > 64 µg/mL.
In the case of `C=C1CCC[C@@]23N(C(=O)OCC)CC[C@@]12c1cc(Cl)ccc1N3C`, in data set [1], the GI50 at 24 h stood at 41 µg/mL (≈ 118 µM). Also, the MRC amounted to 8 µg/mL in the data set on Staphylococcus aureus [2] and 16 µg/mL in the data set with Staphylococcus aureus [4]. In addition, the MIC in the data set with Staphylococcus aureus [3] is > 64 µg/mL.
Compound `C=C1CCC[C@@]23N(C(=O)OC)CC[C@@]12c1cc(Cl)ccc1N3C` had a GI50 at 24 h in data set [1] of 41 µg/mL (≈ 123 µM). Also, the MRC came out at 8 µg/mL in the data set on Staphylococcus aureus [2] and 16 µg/mL with Staphylococcus aureus [4]. Also, the MIC against Staphylococcus aureus [3] was > 64 µg/mL.
For `C=C1CCCC[C@]23N(C)c4cc(C)cc(C)c4[C@]12CCN3S(=O)(=O)c1ccc(Cl)cc1` the same measures were > 64 µg/mL, >64 µg/mL, >64 µg/mL and > 64 µg/mL.
The matching figures for `C=C1CCCC[C@@]23N(C(=O)OCC)CC[C@@]12c1cc(F)c(OC)cc1N3C`: > 64 µg/mL, >64 µg/mL, >64 µg/mL and > 64 µg/mL.
The matching figures for `C=C1CCCC[C@@]23N(C(=O)NCC)CC[C@@]12c1c(C)cc(C)cc1N3C`: 51 µg/mL (≈ 144 µM), >64 µg/mL, >64 µg/mL and > 64 µg/mL.
In the case of `C=C1CCCC[C@@]23N(C(=O)OC)CC[C@@]12c1ccccc1N3C`, in data set [1], halving of growth (GI50 at 24 h) required 30 µg/mL (≈ 96 µM). In addition, the MRC in the data set on Staphylococcus aureus [2] and with Staphylococcus aureus [4] was >64 µg/mL each time. The MIC in the data set with Staphylococcus aureus [3] is > 64 µg/mL.
Compound `C=C1CCCC[C@@]23N(C(=O)OC)CC[C@@]12c1cc(C)ccc1N3C` showed a GI50 at 24 h in data set [1] of 27 µg/mL (≈ 82.7 µM). Besides, the MRC with Staphylococcus aureus [2] turned out to be 4 µg/mL; in the data set on Staphylococcus aureus [4] it was 8 µg/mL. Moreover, the MIC with Staphylococcus aureus [3] was > 64 µg/mL.
`C=C1CCCC[C@@]23N(C(N)=O)CC[C@@]12c1c(C)cc(C)cc1N3C` displayed a GI50 at 24 h in data set [1] of 19 µg/mL (≈ 58.4 µM). In addition, the MRC with Staphylococcus aureus [2] and in the data set with Staphylococcus aureus [4] was 64 µg/mL each time. The MIC in the data set on Staphylococcus aureus [3] was > 64 µg/mL.
For `C=C1CCCC[C@@]23N(C(=O)CCC(=O)O)CC[C@@]12c1c(C)cc(C)cc1N3C`, in data set [1], the GI50 at 24 h is > 64 µg/mL. The MRC in the data set with Staphylococcus aureus [2] and in the data set with Staphylococcus aureus [4] was >64 µg/mL in each case. Further, in the data set on Staphylococcus aureus [3], the MIC is > 64 µg/mL.
Compound `C=C1CCCC[C@@]23N(C(=O)OC)CC[C@@]12c1c(C)cc(C)cc1N3CC` gave a GI50 at 24 h in data set [1] of 30 µg/mL (≈ 84.6 µM). The figures for the MRC in the data set with Staphylococcus aureus [2] and with Staphylococcus aureus [4] were 4 µg/mL and 2 µg/mL, respectively. Moreover, in the data set with Staphylococcus aureus [3], the MIC was > 64 µg/mL.
In data set [1], `C=C1CCCC[C@@]23NCC[C@@]12c1c(C)cc(C)cc1N3C` came in with a GI50 at 24 h of 26 µg/mL (≈ 92.1 µM). For the same compound, the MRC is 64 µg/mL in the data set with Staphylococcus aureus [2] and 32 µg/mL with Staphylococcus aureus [4]. Moreover, the MIC against Staphylococcus aureus [3] is > 64 µg/mL.
Compound `C=C1CCCC[C@]23Nc4cc(C)cc(C)c4[C@]12CCN3C(=O)OC` returned a GI50 at 24 h in data set [1] of 28 µg/mL (≈ 85.8 µM). Also, the MRC with Staphylococcus aureus [2] was found to be 8 µg/mL; in the data set on Staphylococcus aureus [4], 4 µg/mL. Further, the MIC with Staphylococcus aureus [3] was > 64 µg/mL.
As to `C=C1CCCC[C@@]23N(C(=O)OCc4ccccc4)CC[C@@]12c1c(C)cc(C)cc1N3C`, in data set [1], the GI50 at 24 h was > 64 µg/mL. In addition, the results for the MRC with Staphylococcus aureus [2] and in the data set with Staphylococcus aureus [4] were 64 µg/mL and >64 µg/mL, respectively. Further, in the data set with Staphylococcus aureus [3], the MIC was > 64 µg/mL.
For `C=C1CCC[C@@]23N(C(=O)OC)CC[C@@]12c1c(C)cc(C)cc1N3C`, in data set [1], halving of growth (GI50 at 24 h) required 40 µg/mL (≈ 123 µM). In addition, the MRC is 8 µg/mL in the data set with Staphylococcus aureus [2] and 16 µg/mL in the data set with Staphylococcus aureus [4]. The MIC in the data set on Staphylococcus aureus [3] is > 64 µg/mL.
The compound `C=C1CCCC[C@@]23N(C(=N)N)CC[C@@]12c1c(C)cc(C)cc1N3C` yielded a GI50 at 24 h in data set [1] of 19 µg/mL (≈ 58.6 µM). In addition, the MRC amounted to 32 µg/mL in the data set with Staphylococcus aureus [2] and 16 µg/mL in the data set with Staphylococcus aureus [4]. The MIC with Staphylococcus aureus [3] was > 64 µg/mL.
Take `C=C1CCCC[C@@]23N(C(=O)C(F)(F)F)CC[C@@]12c1c(C)cc(C)cc1N3C`: the GI50 at 24 h in data set [1] was > 64 µg/mL. The MRC in the data set with Staphylococcus aureus [2] and in the data set on Staphylococcus aureus [4] was >64 µg/mL each time. Also, in the data set on Staphylococcus aureus [3], the MIC is > 64 µg/mL.
Consider `C=C1CCCC[C@@]23N(C(=O)OCC)CC[C@@]12c1cc(F)ccc1N3C`, for which, in data set [1], the GI50 at 24 h was > 64 µg/mL. For the same compound, the MRC in the data set on Staphylococcus aureus [2] and in the data set on Staphylococcus aureus [4] was >64 µg/mL each time. Moreover, the MIC against Staphylococcus aureus [3] is > 64 µg/mL.
On to `C=C1CCC[C@@]23N(C(=O)OCC)CC[C@@]12c1cc(C)ccc1N3C`, for which the GI50 at 24 h in data set [1] is 43 µg/mL (≈ 132 µM). Also, the MRC amounted to 32 µg/mL in the data set with Staphylococcus aureus [2] and 64 µg/mL with Staphylococcus aureus [4]. The MIC in the data set with Staphylococcus aureus [3] was > 64 µg/mL.
The matching figures for `C#CCN1c2cc(C)cc(C)c2[C@@]23CCN(C(=O)OC)[C@@]12CCCCC3=C`: 17 µg/mL (≈ 46.6 µM), 64 µg/mL, 64 µg/mL and > 64 µg/mL.
The compound `C=C1CCCC[C@@]23N(C(=O)OC)CC[C@@]12c1cc(Cl)ccc1N3C` showed a GI50 at 24 h in data set [1] of 53 µg/mL (≈ 153 µM). Further, the MRC with Staphylococcus aureus [2] turned out to be 4 µg/mL; in the data set with Staphylococcus aureus [4] it was 8 µg/mL. In the data set on Staphylococcus aureus [3], the MIC is > 64 µg/mL.

The record behind these values is ChEMBL document CHEMBL3877254, “Tetracyclic indolines as a novel class of β-lactam-selective resistance-modifying agent for MRSA” (Eur J Med Chem, 2017).
